Assay outcomes from PubChem BioAssay.
MEKK2 WT-MEK5 – raises or lowers MEK5 binding to wildtype human MEKK2 PB1 domain. bead flow cytometry, Alexa488-MEK5 binding to MEKK2 WT; actives lie on both sides. hit rate 1.1% among 290,000. binding response (% of control), % at 10 µM. Q9Y2U5; in the data active means binding response below about 67% or above about 130%
MEKK3 PB1 HTS – modulators (inhibitors or enhancers) of MEK5 binding to human MEKK3 PB1 domain; Q99759; bead-based flow cytometry, Alexa488-MEK5 binding to MEKK3; actives lie on both sides; 0 = blocked by unlabeled MEK5, 100 = vehicle; binding response (% of control), % at 10 µM; hit rate 1.4% among 290,000; AID 1529;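 active means binding response more than 3 SD above or below the average of its plate-row segment, actives on both sides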;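 further: Alexa488 bead fluorescence after subtracting the streptavidin-only scavenger bead signal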
Target sequence (Q99759 whole entry, looked up, the tested form may be a part): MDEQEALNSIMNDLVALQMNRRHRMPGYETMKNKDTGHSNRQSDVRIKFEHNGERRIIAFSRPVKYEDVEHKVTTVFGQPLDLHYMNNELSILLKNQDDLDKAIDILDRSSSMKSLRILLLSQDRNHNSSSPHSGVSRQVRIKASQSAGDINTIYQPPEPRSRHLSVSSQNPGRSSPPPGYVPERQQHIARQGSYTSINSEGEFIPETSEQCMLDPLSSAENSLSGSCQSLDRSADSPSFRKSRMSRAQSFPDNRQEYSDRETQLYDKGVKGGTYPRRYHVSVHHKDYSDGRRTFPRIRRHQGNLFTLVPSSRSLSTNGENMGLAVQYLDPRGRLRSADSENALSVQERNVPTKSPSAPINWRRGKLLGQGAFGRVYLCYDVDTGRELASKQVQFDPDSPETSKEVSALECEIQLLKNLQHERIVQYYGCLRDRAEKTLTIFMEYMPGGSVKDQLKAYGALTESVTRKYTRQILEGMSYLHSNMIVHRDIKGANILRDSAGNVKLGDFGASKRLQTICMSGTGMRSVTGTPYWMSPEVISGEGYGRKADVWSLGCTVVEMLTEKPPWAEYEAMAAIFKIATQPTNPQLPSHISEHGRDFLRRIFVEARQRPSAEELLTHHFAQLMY
Rce1 inh – inhibitors of yeast Ras-converting enzyme; yeast membranes, quenched prenylated peptide cleavage fluorescence; calls only; hit rate 0.27% among 290,000; AID 2563;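 active means fall in fluorescence gain of 50% or more versus controls, with final raw signal at or below 3038400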;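 further: plate controls were neutral control wells for no effect and wells lacking membranes for full effect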
MEKK2mut PB1 HTS – signal of MEK5 binding to mutant human MEKK2 PB1 domain; hit rate 0.35% among 290,000; percent response, % at 10 µM; bead flow cytometry, Alexa488-MEK5 binding to MEKK2 mutant; in the data active means percent response above about 24%, passing the limit was not always enough
T cell HTS – modulates CD8 T cell binding to vesicles; response (vesicle binding), % at 7 µM; AID 2052; 2C CD8+ T cell-vesicle binding, flow cytometry; hits give low values; hit rate 0.068% among 330,000;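 active means response, share of CD8 T cells binding vesicles, and their 90th percentile fluorescence all below set limits, cut at about 80% in these data, passing the limit was not always enough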;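 further: values below 100% mean blocked vesicle binding to the CD8+ T cells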
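Assay system – 2C mouse CD8+ T cells · Also added – QL9-loaded Drosophila micro-vesicles · Timing – Cell–vesicle co-incubation 1.5 h at 37 °C, staining 20 min on ice · Signal – flow cytometry of vesicle-bound cells · Measure – percent CD8+ FL2 mean versus row control · Controls – Peptide-free naked vesicles (low) and QL9 vesicles with 0.7% DMSO vehicle (high)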
UCH37 DUB inh – blocks the human deubiquitinase UCH37. inhibition, % (no concentration beside the values). Q9Y5K5. hit rate 0.33% among 330,000. purified proteasome/UCH37, Ub-AMC cleavage fluorescence;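 active means mean inhibition over replicate wells above about 20%, limit read from the data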;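 further: 0% = compound-free wells with enzyme and 100% = wells lacking proteasome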
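Material: human UCH37 enzyme supplied as purified proteasome complex / Amount: 0.15 nM proteasome as dispensed / Buffer or medium: pH 7.4 Tris-HCl (50 mM) with ovalbumin, ATP-MgCl2, DTT / Times: preincubation 30 min, reaction 25 min, room temperature / Technique: AMC fluorescence from Ub-AMC cleavage, excitation 355 nm, emission 460 nm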
MEKK2wt confirm – raises or lowers MEK5 binding to wildtype human MEKK2, retest; shares compounds with MEKK3 PB1 HTS; bead flow cytometry, Alexa488-MEK5 binding to MEKK2 WT; actives lie on both sides; binding response (% of control), % at 10 µM; hit rate 2.4% among 5,900; in the data active means binding response below about 16% or above about 210%; inactive means in between
MEKK2mut confirm – signal of MEK5 binding to mutant human MEKK2, retest | shares compounds with MEKK3 PB1 HTS | bead flow cytometry, Alexa488-MEK5 binding to MEKK2 mutant | percent response, % at 10 µM | hit rate 2% among 5,900 | AID 1893; in the data active means percent response mostly above about 71%, no sharp cut-off; inactive means mostly below about 38%;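 further: higher means compound restores mutant binding toward wildtype level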
MEKK3-MEK5 inh – MEKK3-MEK5 PB1 inhibition, single concentration confirmation; hit rate 1.8% among 5,900; shares compounds with MEKK3 PB1 HTS; binding response (% of control), % at 10 µM; bead flow cytometry, Alexa488-MEK5 binding to MEKK3; hits give low values;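 active means binding response below 72% of control, or above a set upper limit, though filed actives all read lower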;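 further: 100% = DMSO only wells and 0% = binding blocked by excess unlabeled MEK5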
Starred values were filed as active, the others as inactive; i = inactive; . = no result shown; [ ] = remark or other dose. Shown are actives, neighbours in structure and some others; about 2.5% of the full set was active somewhere.

SMILES | MEKK2 WT-MEK5 | MEKK3 PB1 HTS | Rce1 inh | MEKK2mut PB1 HTS | T cell HTS | UCH37 DUB inh | MEKK2wt confirm | MEKK2mut confirm | MEKK3-MEK5 inh
COc1ccccc1C1CCN(Cc2ccccc2)CC1 | 103.0 | 97.0 | i | 5.0 | 171.6 | 2.5 | . | . | .
Cc1ccc(NC(=O)/C(=C/c2cccc([N+](=O)[O-])c2)NC(=O)C2CCCCC2)c(C)c1 | 2.0*[inhibitor] | 1.0*[inhibitor] | i | -21.0 | 571.4 | 2.3 | 107.0 | 3.0 | 103.0
COc1cccc(C=NNC(=O)C(=O)Nc2ccccc2OC(F)(F)C(F)F)c1O | . | . | . | . | . | 0.9 | . | . | .
COc1ccc(C(=O)Nc2nc3nccc(-c4ccccc4)n3n2)cc1 | 108.0 | 180.0* | i | 1.0 | 255.9 | 0.5 | 102.0 | 4.0 | 103.0
CCc1ccc(CN2C(=O)c3ccccc3C2C(=O)NC(C)CC)cc1 (stereo not drawn) | 102.0 | 102.0 | i | 1.0 | 190.1 | 1.4 | . | . | .
Oc1ccc(Nc2ncnc3c2oc2ccccc23)cc1 | 102.0 | 99.0 | i | -3.0 | 469.9 | . | . | . | .
CCOc1ccc(C=NNC(=O)c2ccc(O)cc2)cc1CN1CC2CC(C1)c1cccc(=O)n1C2 (stereo not drawn) | . | . | . | . | . | 5.4 | . | . | .
Cc1coc2c1C(=O)C(=O)c1c-2ccc2c(C)cccc12 | 138.0* | 120.0 | i | 1.0 | 665.4 | 1.7 | 101.0 | 1.0 | 107.0
CC(=NNC(=O)CNC(=O)C1COc2ccccc2O1)c1cccc(O)c1 (stereo not drawn) | . | . | . | . | . | 2.7 | . | . | .
CCN(CC)c1ccc(C=NN2CCN(Cc3ccccc3)CC2)cc1 | . | . | . | . | . | 1.5 | . | . | .
CC1C=CCC2C(=O)N(c3ccc(OC(=O)c4ccco4)cc3)C(=O)C12 (stereo not drawn) | 134.0 | 161.0* | i | 7.0 | 206.2 | 0.3 | 111.0 | 6.0 | 106.0
COc1cc(/C=C/C(=O)OCC(=O)Nc2cc(C(F)(F)F)ccc2N2CCOCC2)ccc1O | 104.0 | 152.0* | i | 0.0 | 223.9 | -4.4 | 105.0 | -1.0 | 104.0
N#Cc1ccc(/C=N/NC(=O)c2ccccc2F)cc1 | 140.0* | 115.0 | i | 47.0 | 280.5 | . | 101.0 | -1.0 | 102.0
COC(=O)CCC(=O)Nc1ccc(C)cc1OC(=O)CCC(=O)OC | 115.0 | 114.0 | i | 28.0* | 213.8 | 5.3 | 96.0 | -4.0 | 101.0
COc1cc2[nH]c(=O)n(CCC(=O)N3CC=C(c4ccccc4)CC3)c(=O)c2cc1OC | 100.0 | 97.0 | . | -2.0 | 897.9 | -10.8 | . | . | .
O=C(Nc1cccc(S(=O)(=O)N2CCCCCC2)c1)c1ccc2c(c1)OCO2 | 105.0 | 140.0* | i | -1.0 | 214.4 | 1.9 | 101.0 | -3.0 | 106.0
CCCCC1=CC2=C(c3ccco3)C(=O)C(C)(OC(=O)c3ccc(OC)cc3)C(=O)C2=CN1CCN1CCOCC1 (stereo not drawn) | 142.0* | 95.0 | i | 6.0 | 401.3 | 1.9 | 108.0 | 2.0 | 94.0
COc1cccc(N2CCN(c3ncnc4c3[nH]c3ccccc34)CC2C)c1 (stereo not drawn) | 117.0 | 101.0 | i | 5.0 | 163.3 | . | . | . | .
O=C(Nc1ccc(Cl)cc1)Nc1ccc2c(c1)N1CCN=C1S2 | 141.0* | 100.0 | i | 14.0 | 309.0 | 1.6 | 143.0 | 27.0 | 104.0
Cc1ccc(Nc2nnc(SCC(=O)c3ccc(Br)s3)s2)c(C)c1 | 94.0 | 72.0*[inhibitor] | i | 2.0 | 409.8 | 1.8 | 97.0 | -8.0 | 99.0
Cc1cccc(/C=C2/S/C(=N/N=C3CC4CCC3(C)C4(C)C)NC2=O)c1 (stereo not drawn) | . | . | . | . | . | 7.4 | . | . | .
SC(COCc1ccccc1)CN1CCN(Cc2ccc3c(c2)OCO3)CC1 (stereo not drawn) | 142.0* | 108.0 | i | 42.0 | 228.7 | . | 168.0 | 31.0 | 107.0
Cc1ccc(-c2nc3ccccc3c(=O)n2NC(=O)c2cccs2)cc1 | 104.0 | 129.0* | i | 1.0 | 629.3 | 4.4 | 99.0 | 0.0 | 101.0
CC(C)CNC(=S)Nc1ccccc1F | 104.0 | 94.0 | i | 0.0 | 380.4 | -1.2 | . | . | .
